In ChEMBL document CHEMBL4118021, “Studies of TAK1-centered polypharmacology with novel covalent TAK1 inhibitors” (Bioorg Med Chem, 2017):
Activity calls are given as the source filed them. The rule behind the calls is not given here.

Columns and labels:
[1] = biological target: Ribosomal protein S6 kinase alpha-6 (Homo sapiens) (UniProt Q9UK32); test: Inhibition of human RSK4 (1 to 397 residues) expressed in mammalian expression system assessed as enzyme activity at 1 uM by KINOMEScan assay relative to control; parameters: scale not given: the % may be the effect or the level left
Method in brief: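 In vitro ATP-site competition binding assay across a panel of 456 kinases, with compound tested at 1 and 10 μM.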

[2] = biological target: Activin receptor type-1 (Homo sapiens) (UniProt Q04771); test: Inhibition of human ACVR1 (188 to 509 residues) expressed in bacterial expression system assessed as enzyme activity at 10 uM by KINOMEScan assay relative to control; parameters: scale not given: the % may be the effect or the level left
Method in brief: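 In vitro ATP-site competition binding assay (KinomeScan) across a panel of 456 kinases. Compound was tested at 1 and 10 μM. The read-out is the binding inhibition score relative to control.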

[3] = biological target: AP2-associated protein kinase 1 (Homo sapiens) (UniProt Q2M2I8); test: Binding affinity to AAK1 in human NCI-H23 cells at 1 uM by mass spectrometry based pull down assay; format: cell-based
Method in brief: (§1)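 NCI-H23 or NCI-H358 cells were grown and lysed. Lysates were incubated overnight at 4 °C with 1 μM biotinylated covalent probe or DMSO, then pulled down on streptavidin beads. Proteins were run on polyacrylamide gels and stained with Coomassie. Bands were excised, digested and identified by mass spectrometry.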

[4] = biological target: Vasodilator-stimulated phosphoprotein (Homo sapiens) (UniProt P50552); test: Binding affinity to VASP in human NCI-H23 cells at 1 uM by mass spectrometry based pull down assay; format: cell-based
[5] = biological target: Proteasome activator complex subunit 2 (Homo sapiens) (UniProt Q9UL46); test: Binding affinity to PSME2 in human NCI-H358 cells at 1 uM by mass spectrometry based pull down assay; format: cell-based
[6] = biological target: Ribosomal protein S6 kinase alpha-1 (Homo sapiens) (UniProt Q15418); test: Binding affinity to RPS6KA1 in human NCI-H23 cells at 1 uM by mass spectrometry based pull down assay; format: cell-based
[7] = system: NCI-H23; test: Binding affinity to PSMA3 in human NCI-H23 cells at 1 uM by mass spectrometry based pull down assay; format: cell-based
[8] = biological target: Dual specificity mitogen-activated protein kinase kinase 2 (Homo sapiens) (UniProt P36507); test: Binding affinity to MAP2K2 in human NCI-H358 cells at 1 uM by mass spectrometry based pull down assay; format: cell-based
[9] = biological target: DNA replication licensing factor MCM6 (Homo sapiens) (UniProt Q14566); test: Binding affinity to MCM6 in human NCI-H23 cells at 1 uM by mass spectrometry based pull down assay; format: cell-based
[10] = biological target: Pyruvate dehydrogenase E1 component subunit beta, mitochondrial (Homo sapiens) (UniProt P11177); test: Binding affinity to PDHB in human NCI-H23 cells at 1 uM by mass spectrometry based pull down assay; format: cell-based
[11] = biological target: 80S Ribosome (Homo sapiens) (UniProt P08865+P42677+P62753+P15880+P23396+P61247+P62701+P22090+P46782+P62081+P62241+P46781+P46783+P62280+P25398+P62277+P62263+P62841+P62244+P62249+P08708+P62269+P39019+P60866+P63220+P62266+P62847+P62851+P62854+P62979+P62857+P62273+P62861+P39023+P36578+P46777+Q02878+P18124+P62424+P62917+P32969+P27635+P62906+P62913+P30050+P26373+P40429+P50914+P61313+P18621+Q07020+Q02543+P84098+P46778+P35268+P62829+P62750+P83731+P61254+P61353+P46776+P46779+P47914+P62888+P62899+P62910+P49207+P42766+P18077+Q9Y3U8+P83881+P61927+P61513+P63173+P62891+P62945+P05388+P05386); test: Binding affinity to RPS17 in human NCI-H358 cells at 1 uM by mass spectrometry based pull down assay; format: cell-based
[12] = biological target: TBC1 domain family member 15 (Homo sapiens) (UniProt Q8TC07); test: Binding affinity to TBC1D15 in human NCI-H23 cells at 1 uM by mass spectrometry based pull down assay; format: cell-based
[13] = biological target: Kinesin-like protein KIF15 (Homo sapiens) (UniProt Q9NS87); test: Binding affinity to KIF15 in human NCI-H358 cells at 1 uM by mass spectrometry based pull down assay; format: cell-based
[14] = biological target: ATP-citrate synthase (Homo sapiens) (UniProt P53396); test: Binding affinity to ACLY in human NCI-H23 cells at 1 uM by mass spectrometry based pull down assay; format: cell-based; method in brief: as §1
[15] = biological target: Mitogen-activated protein kinase 1 (Homo sapiens) (UniProt P28482); test: Binding affinity to MAPK1 in human NCI-H358 cells at 1 uM by mass spectrometry based pull down assay; format: cell-based
[16] = biological target: T1, Mitogen-activated protein kinase kinase kinase 7 (Homo sapiens, UniProt O43318); test: Inhibition of TAK1 (unknown origin) after 60 mins by biochemical assay
T1 sequence (O43318 whole entry): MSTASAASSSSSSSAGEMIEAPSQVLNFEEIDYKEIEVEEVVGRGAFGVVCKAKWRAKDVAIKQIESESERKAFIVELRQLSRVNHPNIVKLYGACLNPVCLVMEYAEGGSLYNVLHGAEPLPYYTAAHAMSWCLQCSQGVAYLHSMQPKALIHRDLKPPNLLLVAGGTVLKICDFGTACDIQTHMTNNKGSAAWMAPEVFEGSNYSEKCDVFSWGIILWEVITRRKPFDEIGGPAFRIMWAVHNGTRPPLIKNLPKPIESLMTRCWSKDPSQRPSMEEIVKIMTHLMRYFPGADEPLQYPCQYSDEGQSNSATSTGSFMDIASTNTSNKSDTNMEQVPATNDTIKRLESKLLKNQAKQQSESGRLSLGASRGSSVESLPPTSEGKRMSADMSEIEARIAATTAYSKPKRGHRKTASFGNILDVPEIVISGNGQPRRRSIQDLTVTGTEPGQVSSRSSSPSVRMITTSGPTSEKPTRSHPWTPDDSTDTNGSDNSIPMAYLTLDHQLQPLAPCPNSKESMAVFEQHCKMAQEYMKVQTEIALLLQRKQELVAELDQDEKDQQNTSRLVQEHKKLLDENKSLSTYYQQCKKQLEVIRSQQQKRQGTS

[17] = biological target: 5'-AMP-activated protein kinase subunit gamma-1 (Homo sapiens) (UniProt P54619); test: Binding affinity to PRKAG1 in human NCI-H358 cells at 1 uM by mass spectrometry based pull down assay; format: cell-based
[18] = biological target: Ubiquitin-like modifier-activating enzyme 1 (Homo sapiens) (UniProt P22314); test: Binding affinity to UBA1 in human NCI-H23 cells at 1 uM by mass spectrometry based pull down assay; format: cell-based
[19] = biological target: Alpha-2-HS-glycoprotein (Homo sapiens) (UniProt P02765); test: Binding affinity to AHSG in human NCI-H358 cells at 1 uM by mass spectrometry based pull down assay; format: cell-based; method in brief: as §1
[20] = biological target: General vesicular transport factor p115 (Homo sapiens) (UniProt O60763); test: Binding affinity to USO1 in human NCI-H358 cells at 1 uM by mass spectrometry based pull down assay; format: cell-based

Sequence of Alpha-2-HS-glycoprotein (Homo sapiens) (P02765 whole entry): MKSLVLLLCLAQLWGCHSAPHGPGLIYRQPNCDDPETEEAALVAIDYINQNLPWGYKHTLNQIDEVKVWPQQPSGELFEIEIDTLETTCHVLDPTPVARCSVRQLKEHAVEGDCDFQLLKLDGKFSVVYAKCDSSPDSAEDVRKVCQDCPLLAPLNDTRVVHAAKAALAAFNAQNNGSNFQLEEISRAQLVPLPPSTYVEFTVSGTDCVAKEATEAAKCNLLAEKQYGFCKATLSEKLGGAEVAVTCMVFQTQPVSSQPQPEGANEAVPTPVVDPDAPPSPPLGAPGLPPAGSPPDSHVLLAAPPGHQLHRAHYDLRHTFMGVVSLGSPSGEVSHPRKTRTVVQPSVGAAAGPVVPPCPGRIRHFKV
Sequence of 5'-AMP-activated protein kinase subunit gamma-1 (Homo sapiens) (P54619 whole entry): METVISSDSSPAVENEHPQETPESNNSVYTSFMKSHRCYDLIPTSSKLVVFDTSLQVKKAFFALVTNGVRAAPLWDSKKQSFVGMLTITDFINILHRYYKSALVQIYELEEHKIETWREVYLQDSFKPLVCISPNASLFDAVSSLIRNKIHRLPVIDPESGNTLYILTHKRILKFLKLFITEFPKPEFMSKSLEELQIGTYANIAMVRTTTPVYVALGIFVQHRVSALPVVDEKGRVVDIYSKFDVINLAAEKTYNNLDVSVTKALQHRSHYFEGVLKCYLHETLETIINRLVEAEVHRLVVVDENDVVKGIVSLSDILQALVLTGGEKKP
Sequence of Dual specificity mitogen-activated protein kinase kinase 2 (Homo sapiens) (P36507 whole entry): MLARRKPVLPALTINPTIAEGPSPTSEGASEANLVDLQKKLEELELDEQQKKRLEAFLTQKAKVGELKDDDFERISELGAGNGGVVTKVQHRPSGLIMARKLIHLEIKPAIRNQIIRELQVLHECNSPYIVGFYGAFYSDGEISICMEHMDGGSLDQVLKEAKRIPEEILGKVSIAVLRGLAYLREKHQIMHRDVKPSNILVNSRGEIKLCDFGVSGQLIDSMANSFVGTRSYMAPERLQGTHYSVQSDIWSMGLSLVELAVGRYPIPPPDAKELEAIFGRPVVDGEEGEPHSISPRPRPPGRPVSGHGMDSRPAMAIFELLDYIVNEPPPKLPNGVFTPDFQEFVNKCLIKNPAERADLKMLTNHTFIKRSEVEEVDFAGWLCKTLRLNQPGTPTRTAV
Sequence of DNA replication licensing factor MCM6 (Homo sapiens) (Q14566 whole entry): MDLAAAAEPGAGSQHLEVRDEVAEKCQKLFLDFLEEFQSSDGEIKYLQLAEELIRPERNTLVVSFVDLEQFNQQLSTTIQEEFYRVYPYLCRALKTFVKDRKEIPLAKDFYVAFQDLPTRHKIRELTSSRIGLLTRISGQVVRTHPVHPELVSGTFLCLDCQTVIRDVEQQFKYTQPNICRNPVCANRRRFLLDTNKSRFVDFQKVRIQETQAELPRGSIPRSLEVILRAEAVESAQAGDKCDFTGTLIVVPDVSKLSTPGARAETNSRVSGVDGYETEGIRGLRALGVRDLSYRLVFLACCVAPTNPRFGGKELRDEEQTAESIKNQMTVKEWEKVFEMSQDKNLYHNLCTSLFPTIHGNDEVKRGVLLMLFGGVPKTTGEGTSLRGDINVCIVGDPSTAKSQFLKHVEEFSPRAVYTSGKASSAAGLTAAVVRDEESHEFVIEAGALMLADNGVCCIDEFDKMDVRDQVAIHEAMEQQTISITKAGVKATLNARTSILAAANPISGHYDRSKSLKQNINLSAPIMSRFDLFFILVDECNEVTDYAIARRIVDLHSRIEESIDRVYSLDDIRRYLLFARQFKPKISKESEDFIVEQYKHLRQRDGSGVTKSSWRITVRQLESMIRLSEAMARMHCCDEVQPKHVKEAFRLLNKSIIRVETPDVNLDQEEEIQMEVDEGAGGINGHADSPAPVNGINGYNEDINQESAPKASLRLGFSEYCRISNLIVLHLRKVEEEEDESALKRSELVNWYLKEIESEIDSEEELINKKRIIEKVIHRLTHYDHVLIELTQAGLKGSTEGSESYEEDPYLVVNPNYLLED
Sequence of AP2-associated protein kinase 1 (Homo sapiens) (Q2M2I8 whole entry, looked up): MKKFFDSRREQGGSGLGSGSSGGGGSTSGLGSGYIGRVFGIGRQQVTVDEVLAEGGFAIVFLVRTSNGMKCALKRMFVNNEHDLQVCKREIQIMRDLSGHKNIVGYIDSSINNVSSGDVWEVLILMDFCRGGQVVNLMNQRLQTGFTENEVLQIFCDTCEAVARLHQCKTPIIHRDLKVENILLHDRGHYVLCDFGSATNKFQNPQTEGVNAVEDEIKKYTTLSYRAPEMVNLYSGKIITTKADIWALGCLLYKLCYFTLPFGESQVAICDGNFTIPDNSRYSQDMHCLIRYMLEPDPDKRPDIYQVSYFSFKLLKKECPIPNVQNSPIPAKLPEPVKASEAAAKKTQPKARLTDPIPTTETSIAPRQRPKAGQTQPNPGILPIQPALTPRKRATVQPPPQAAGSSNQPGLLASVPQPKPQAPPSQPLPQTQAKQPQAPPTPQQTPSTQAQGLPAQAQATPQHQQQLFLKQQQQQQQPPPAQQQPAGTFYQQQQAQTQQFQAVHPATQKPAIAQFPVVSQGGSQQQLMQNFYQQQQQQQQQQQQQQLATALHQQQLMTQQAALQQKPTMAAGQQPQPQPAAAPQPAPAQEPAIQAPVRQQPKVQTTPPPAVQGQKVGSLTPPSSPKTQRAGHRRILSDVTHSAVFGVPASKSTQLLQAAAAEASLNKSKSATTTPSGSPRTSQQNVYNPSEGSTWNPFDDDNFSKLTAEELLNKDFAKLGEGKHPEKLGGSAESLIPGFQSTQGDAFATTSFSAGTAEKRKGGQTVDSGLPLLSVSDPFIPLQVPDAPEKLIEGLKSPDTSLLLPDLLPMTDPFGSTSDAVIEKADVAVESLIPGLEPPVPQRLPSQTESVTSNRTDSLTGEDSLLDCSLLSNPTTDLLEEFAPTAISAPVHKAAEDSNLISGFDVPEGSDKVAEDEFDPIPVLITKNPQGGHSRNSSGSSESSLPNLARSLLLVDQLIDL
Sequence of Mitogen-activated protein kinase 1 (Homo sapiens) (P28482 whole entry): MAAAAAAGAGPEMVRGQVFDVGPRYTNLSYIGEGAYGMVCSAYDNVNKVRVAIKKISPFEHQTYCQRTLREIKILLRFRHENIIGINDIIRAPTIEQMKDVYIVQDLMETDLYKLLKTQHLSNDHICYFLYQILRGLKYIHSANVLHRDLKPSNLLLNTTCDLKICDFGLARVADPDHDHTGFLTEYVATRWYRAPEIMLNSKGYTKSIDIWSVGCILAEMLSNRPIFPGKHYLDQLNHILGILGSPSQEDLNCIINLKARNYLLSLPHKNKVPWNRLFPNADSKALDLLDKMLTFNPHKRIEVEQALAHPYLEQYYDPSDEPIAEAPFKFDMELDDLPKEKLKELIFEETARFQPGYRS
Sequence of Ribosomal protein S6 kinase alpha-1 (Homo sapiens) (Q15418 whole entry): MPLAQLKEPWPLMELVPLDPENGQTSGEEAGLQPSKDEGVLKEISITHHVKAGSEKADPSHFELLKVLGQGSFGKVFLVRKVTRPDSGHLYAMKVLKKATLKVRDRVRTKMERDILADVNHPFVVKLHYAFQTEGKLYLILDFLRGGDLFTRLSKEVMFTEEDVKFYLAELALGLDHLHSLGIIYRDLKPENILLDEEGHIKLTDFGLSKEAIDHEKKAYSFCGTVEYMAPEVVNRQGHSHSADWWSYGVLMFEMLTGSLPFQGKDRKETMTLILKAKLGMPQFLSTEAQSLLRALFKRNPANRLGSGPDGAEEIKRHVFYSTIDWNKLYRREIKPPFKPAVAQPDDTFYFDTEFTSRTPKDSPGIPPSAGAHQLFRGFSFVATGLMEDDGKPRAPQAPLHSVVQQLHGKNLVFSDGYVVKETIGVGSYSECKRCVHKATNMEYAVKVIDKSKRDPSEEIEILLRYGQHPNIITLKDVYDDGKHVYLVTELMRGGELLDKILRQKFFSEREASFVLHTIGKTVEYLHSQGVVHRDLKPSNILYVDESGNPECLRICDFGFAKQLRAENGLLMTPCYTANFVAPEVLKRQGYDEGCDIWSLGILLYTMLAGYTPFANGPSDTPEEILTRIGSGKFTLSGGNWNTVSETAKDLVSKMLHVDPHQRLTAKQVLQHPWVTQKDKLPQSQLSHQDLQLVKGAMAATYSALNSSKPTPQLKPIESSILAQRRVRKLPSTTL
Sequence of Vasodilator-stimulated phosphoprotein (Homo sapiens) (P50552 whole entry): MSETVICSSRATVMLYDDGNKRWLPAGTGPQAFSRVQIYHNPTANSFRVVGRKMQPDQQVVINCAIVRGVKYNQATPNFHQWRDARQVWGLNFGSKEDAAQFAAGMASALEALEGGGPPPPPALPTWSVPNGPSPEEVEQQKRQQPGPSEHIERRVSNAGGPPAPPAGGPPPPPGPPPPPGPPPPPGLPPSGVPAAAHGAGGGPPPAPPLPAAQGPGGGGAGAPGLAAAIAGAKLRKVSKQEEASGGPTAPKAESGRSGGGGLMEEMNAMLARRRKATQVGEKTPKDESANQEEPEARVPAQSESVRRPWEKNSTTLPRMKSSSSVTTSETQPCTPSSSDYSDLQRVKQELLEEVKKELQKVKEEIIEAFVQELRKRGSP
Sequence of Pyruvate dehydrogenase E1 component subunit beta, mitochondrial (Homo sapiens) (P11177 whole entry): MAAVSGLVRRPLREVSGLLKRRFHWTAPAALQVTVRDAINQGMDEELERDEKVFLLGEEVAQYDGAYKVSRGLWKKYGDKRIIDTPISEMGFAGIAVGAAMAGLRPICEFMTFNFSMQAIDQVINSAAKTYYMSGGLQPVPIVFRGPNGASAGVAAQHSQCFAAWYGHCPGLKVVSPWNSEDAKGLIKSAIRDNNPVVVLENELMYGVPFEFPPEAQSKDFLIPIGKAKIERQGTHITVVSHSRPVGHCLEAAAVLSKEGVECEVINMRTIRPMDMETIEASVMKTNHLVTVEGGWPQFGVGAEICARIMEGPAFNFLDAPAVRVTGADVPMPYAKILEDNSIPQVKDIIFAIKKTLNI
Sequence of Proteasome activator complex subunit 2 (Homo sapiens) (Q9UL46 whole entry, one chain of several): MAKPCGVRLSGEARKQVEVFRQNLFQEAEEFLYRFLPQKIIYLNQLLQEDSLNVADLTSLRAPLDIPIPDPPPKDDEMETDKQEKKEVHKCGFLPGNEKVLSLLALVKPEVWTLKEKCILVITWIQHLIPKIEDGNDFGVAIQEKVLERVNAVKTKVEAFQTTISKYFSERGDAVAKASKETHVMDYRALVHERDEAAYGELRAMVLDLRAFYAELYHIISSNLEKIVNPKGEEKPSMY

Row | Compound | Activity [1] | Activity [2] | Activity [3] | Activity [4] | Activity [5] | Activity [6] | Activity [7] | Activity [8] | Activity [9] | Activity [10] | Activity [11] | Activity [12] | Activity [13] | Activity [14] | Activity [15] | IC50 [16] | Activity [17] | Activity [18] | Activity [19] | Activity [20]
1 | COc1cc(O)c2c(c1)/C=C/C[C@H](O)[C@H](O)C(=O)/C=C\C[C@H](C)OC2=O | 34% | 1.9% | – | – | – | – | – | – | – | – | – | – | – | – | – | – | – | – | – | –
2 | C=CC(=O)Nc1ccccc1Nc1nc(Nc2ccc(N3CCN(CCOCCOCCOCCNC(=O)CCCC[C@@H]4SC[C@@H]5NC(=O)N[C@@H]54)CC3)cc2)ncc1Cl | – | – | Active | Active | Active | Active | Active | Active | Active | Active | Active | Active | Active | Active | Active | 33 nM | Active | Active | Active | Active
